Experimental findings from ChEMBL document CHEMBL3588846, “Aryl Pyrazoles as Potent Inhibitors of Arginine Methyltransferases: Identification of the First PRMT6 Tool Compound” (ACS Med Chem Lett, 2015) are described below.

In general, IC50 refers to the concentration at which inhibition is half-maximal. In general, AUC(0-t) refers to the area under the concentration-time curve up to a stated or last time point. Read a low AUC(0-t) as less exposure. As usually defined, the AUC(0-inf) is total exposure, with the tail of the curve extrapolated. As a reminder, the fraction unbound is the share of the substance not bound to proteins or other matrix. The low end stands for extensive binding, the high end for weak binding. As usually defined, the Tmax is the time at which the peak concentration occurs. What is called bioavailability is the share of a dose that reaches the circulation, judged against a reference dose that is usually intravenous. A high value points to much systemic uptake. For orientation: Cmax means the peak of the concentration-time curve. Broadly, the clearance is a measure of how efficiently the substance is removed, as volume per time. The low end stands for inefficient removal, the high end for efficient removal.

Data set [1] has as its target T1, Protein arginine N-methyltransferase 6 (Homo sapiens, UniProt Q96LA8). Description: Inhibition of FLAG and hexa-histidine tagged full-length human PRMT6 expressed in HEK293F cells pre-incubated for 30 mins before addition of a [3H]SAM and peptide mix. Format: cell-based.
Data set [2] concerns the target Protein arginine N-methyltransferase 8 (Homo sapiens, UniProt Q9NR22). Description: Inhibition of N-terminal GST tagged full-length human PRMT8 expressed in Escherichia coli (BL21(DE3) pre-incubated for 30 mins before addition of a [3H]SAM and peptide mix.
Data set [3] has as its target T1, Protein arginine N-methyltransferase 6. As to the kind of experiment: Inhibition of his-tagged PRMT6 (unknown origin) expressed in human A375 cells assessed as reduction in H3R2 methylation at 0.01 to 20 uM incubated for 48 hrs by Western blot method. The class given is cell-based, A-375. (A western blot detects proteins with antibodies after separation by electrophoresis.)

The target in data set [4] is T2, Protein arginine N-methyltransferase 1 (Homo sapiens, UniProt Q99873). Description: Inhibition of N-terminal GST tagged full-length human PRMT1 expressed in high five insect cells pre-incubated for 30 mins before addition of a [3H]SAM and peptide mix.
T2 sequence (Q99873 whole entry): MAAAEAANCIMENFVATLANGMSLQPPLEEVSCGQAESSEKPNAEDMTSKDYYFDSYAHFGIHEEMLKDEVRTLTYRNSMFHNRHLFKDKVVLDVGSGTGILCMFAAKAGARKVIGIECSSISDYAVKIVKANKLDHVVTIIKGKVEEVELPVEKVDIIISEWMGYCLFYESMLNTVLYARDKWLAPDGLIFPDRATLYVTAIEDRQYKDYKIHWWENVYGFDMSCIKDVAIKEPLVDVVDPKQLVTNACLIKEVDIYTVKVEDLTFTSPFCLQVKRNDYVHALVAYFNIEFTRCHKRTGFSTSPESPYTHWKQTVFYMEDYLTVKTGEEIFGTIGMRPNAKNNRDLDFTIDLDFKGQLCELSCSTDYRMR
A short description of data set [5]: Permeability of the compound at 10 uM at pH 7.4 by LC-MS/MS based PAMPA method. Format: physicochemical. Particulars: read-out: permeability.
For the next data set, the system named is Rattus norvegicus. Description: Time above biochemical PRMT6 IC50 in Sprague-Dawley rat at 5 mg/kg, sc by LC-MS/MS method.
Data set [6] in a line: AUC (0 to t) in Sprague-Dawley rat at 1 mg/kg, iv administered as single dose by LC-MS/MS method. Format: ADME, organism-based. The note with it: in vivo.
The nature of data set [7]: Terminal half life in Sprague-Dawley rat at 1 mg/kg, iv administered as single dose by LC-MS/MS method. The class given is ADME, organism-based. The note with it: in vivo, read-out: beta t1/2 (converted).
Data set [8] deals with T2, Protein arginine N-methyltransferase 1. As to the kind of experiment: Inhibition of PRMT1 in human A375 cells assessed as effect on monomethyl R*GG motif methylation at 0.01 to 20 uM incubated for 48 hrs by Western blot method. Format: cell-based, A-375.
The nature of data set [9]: AUC (0 to infinity) in Sprague-Dawley rat at 1 mg/kg, iv administered as single dose by LC-MS/MS method. Format: ADME, organism-based. Also noted: dose 1 mg/kg, route intravenous, time infinity. The note with it: in vivo.
A short description of data set [10]: Unbound fraction in Sprague-Dawley rat plasma at 1 uM at 37 degC by equilibrium dialysis and LC-MS/MS method. The class given is ADME, cell-free. (In equilibrium dialysis free small molecules cross a membrane that holds back macromolecules.)
The nature of data set [11]: AUC (0 to infinity) in Sprague-Dawley rat at 5 mg/kg, sc by LC-MS/MS method. Format: ADME, organism-based. On the set-up: dose 5 mg/kg, route subcutaneous, time infinity. Particulars: in vivo.
A short description of data set [12]: Terminal half life in Sprague-Dawley rat at 5 mg/kg, sc by LC-MS/MS method. The note with it: in vivo, read-out: beta t1/2 (converted). The class given is ADME, organism-based.
Data set [13] in a line: Tmax in Sprague-Dawley rat at 5 mg/kg, sc by LC-MS/MS method. The class given is ADME, organism-based. The note with it: in vivo.
Data set [14] in a line: Oral bioavailability in rat. The class given is ADME, organism-based. The note with it: in vivo.
Data set [15] is described as follows: Volume of distribution at steady state in Sprague-Dawley rat at 1 mg/kg, iv administered as single dose by LC-MS/MS method. The note with it: in vivo, read-out: Vdss. The class given is ADME, organism-based.
For another data set, the system named is A-375. Description: Effect on PRMT6 expression in human A375 cells transfected with his-tagged PRMT6 at 0.01 to 20 uM incubated for 48 hrs by Western blot method. The class given is functional, cell-based. The gist of the method:
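A375 cells were transfected with a PRMT6 expression construct, with empty vector as the control, and PRMT6 was overexpressed for 48 h. Compound exposure also lasted 48 h. PRMT6 protein levels were then checked in the treated cells.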

Data set [16] in a line: Bioavailability in Sprague-Dawley rat at 5 mg/kg, sc by LC-MS/MS method. Format: ADME, organism-based. Particulars: in vivo.
Data set [17] can be described thus: Cmax in Sprague-Dawley rat at 5 mg/kg, sc by LC-MS/MS method. The note with it: in vivo. On the set-up: dose 5 mg/kg, route subcutaneous. The class given is ADME, organism-based.
Data set [18] in a line: Unbound fraction in human plasma at 1 uM at 37 degC by equilibrium dialysis and LC-MS/MS method. The class given is ADME, cell-free.
Data set [19] is described as follows: Clearance in Sprague-Dawley rat at 1 mg/kg, iv administered as single dose by LC-MS/MS method. The note with it: in vivo. Format: ADME, organism-based.
Data set [20] is described as follows: AUC (0 to t) in Sprague-Dawley rat at 5 mg/kg, sc by LC-MS/MS method. Format: ADME, organism-based. The note with it: in vivo.

The source made the active and inactive calls. The rule behind the calls is not given here.

T1 sequence (Q96LA8 whole entry): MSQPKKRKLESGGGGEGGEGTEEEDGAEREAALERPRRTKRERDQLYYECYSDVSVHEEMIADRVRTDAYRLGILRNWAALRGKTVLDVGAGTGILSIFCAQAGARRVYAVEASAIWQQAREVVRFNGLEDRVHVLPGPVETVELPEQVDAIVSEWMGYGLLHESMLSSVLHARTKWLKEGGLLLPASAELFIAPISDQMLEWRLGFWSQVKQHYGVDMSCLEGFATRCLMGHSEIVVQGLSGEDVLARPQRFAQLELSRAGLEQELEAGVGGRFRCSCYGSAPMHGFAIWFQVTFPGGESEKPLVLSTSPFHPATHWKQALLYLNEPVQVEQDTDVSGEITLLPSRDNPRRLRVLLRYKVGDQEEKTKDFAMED
Sequence of Protein arginine N-methyltransferase 8 (Q9NR22 whole entry): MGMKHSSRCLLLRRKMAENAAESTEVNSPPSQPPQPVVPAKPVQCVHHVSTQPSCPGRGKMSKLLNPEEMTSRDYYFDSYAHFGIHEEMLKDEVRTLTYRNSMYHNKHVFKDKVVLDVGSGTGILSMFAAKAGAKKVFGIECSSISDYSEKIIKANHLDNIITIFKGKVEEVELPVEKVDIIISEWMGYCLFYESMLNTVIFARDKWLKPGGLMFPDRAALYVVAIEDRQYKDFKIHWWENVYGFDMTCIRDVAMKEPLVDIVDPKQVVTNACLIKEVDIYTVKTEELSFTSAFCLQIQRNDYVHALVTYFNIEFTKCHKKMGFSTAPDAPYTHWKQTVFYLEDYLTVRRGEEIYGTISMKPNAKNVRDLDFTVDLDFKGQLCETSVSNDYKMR

In the case of `CNCCN(C)Cc1c[nH]nc1-c1cc(OCCc2ccccc2)cc(C(F)(F)F)c1`, the IC50 in data set [1] turned out to be 327 nM; in data set [2] it was 23 nM.

For the compound `CNCCN(C)Cc1n[nH]cc1-c1ccc(Oc2cccc(C(=O)N(C)C)c2)cc1`, the figures for the half-inhibitory concentration (IC50) in [1] and in [2] were 2 nM and 347 nM, respectively.

As for `CC(C)Oc1ccc(-c2[nH]ncc2CN(C)CCN)cc1Cl`, in data set [1], the IC50 amounted to 8 nM.

Turning to `CNCCN(C)Cc1n[nH]cc1-c1ccc(Oc2ccccc2C(=O)NC)cc1`, the half-inhibitory concentration (IC50) in data set [1] came to 5 nM; in data set [2], 65 nM.

Consider `CNCCN(C)Cc1c[nH]nc1-c1cc(OC(CO)CC(C)C)cc(C(F)(F)F)c1` (stereo not drawn), for which, in data set [3], the half-inhibitory concentration (IC50) is greater than 20000 nM.

Take `CNCCN(C)Cc1c[nH]nc1-c1ccc(Oc2cccc(C(=O)N(C)C)c2)cc1`: the half-maximal inhibitory concentration (IC50) in data set [1] came to 3 nM; in data set [2], 179 nM.

In data set [1], `CCOc1ccc(-c2[nH]ncc2CN(C)CCNC)cc1` displayed an IC50 of 25 nM.

Take `CNCCN(C)Cc1cn[nH]c1-c1ccc(OC(CO)C(C)C)cc1` (stereo not drawn): in data set [4], the IC50 was found to be 27 nM.

Regarding `CNCCN(C)Cc1c[nH]nc1-c1cc(OCCC2CCCCC2)cc(C(F)(F)F)c1`, the 50% inhibitory concentration (IC50) in data set [1] worked out at 461 nM; in data set [2], 21 nM.

For the compound `CC(C)Oc1c(Cl)cc(-c2c[nH]nc2CN(C)CCN)cc1C(F)(F)F`, the IC50 stood at 320 nM in data set [1] and 70 nM in data set [2].

`CNCCN(C)Cc1c[nH]nc1-c1ccc(OC(C)C)cc1` registered a half-inhibitory concentration (IC50) in data set [1] of 11 nM.

As for `CN(CCN)Cc1c[nH]nc1-c1ccc(OCCCN2CCOCC2)cc1`, in data set [1], half-maximal inhibition (IC50) required 13 nM.

In the case of `CNCCN(C)Cc1c[nH]nc1-c1ccc(O[C@H]2C[C@H](OCCC3CCOCC3)C2)cc1`, the Papp at 10 µM in [5] is 0.1 ×10⁻⁶ cm/s. Besides, the Time with Rattus norvegicus is greater than 12 h. The AUC(0-t) is 745 ng·h/mL in [6] and 2460 ng·h/mL in data set [20]. The figures for the half-life in [7] and in [12] were 8.54 h and 9.19 h, respectively. Further, the half-inhibitory concentration (IC50) is 7100 nM in data set [8] and 637 nM in data set [3]. The AUC(0-inf) in data set [9] was found to be 846 ng·h/mL; in data set [11], 2780 ng·h/mL. Also, the fraction unbound at 1 µM in data set [10] worked out at 0.51; in data set [18], 0.52. Also, the time of peak concentration (Tmax) in data set [13] worked out at 0.444 h. For the same compound, the results for the bioavailability in [14] and in data set [16] were less than 5% and 65.6%, respectively. In addition, the Vd in data set [15] came to 11.1 L/kg. Moreover, the outcome in the data set with A-375 was inactive. In data set [17], this compound gave a Cmax of 844 ng/mL. Also, the clearance in data set [19] stood at 19.7 mL/min/kg.

`CNCCN(C)Cc1cn[nH]c1-c1ccc(OC(C)C)c(Cl)c1`: the IC50 in data set [1] was determined as 10 nM.
